The values below come from ChEMBL document CHEMBL1153412, “Synthesis and anti-hepatitis B virus activities of Matijing-Su derivatives” (Bioorg Med Chem, 2009).

The source made the active and inactive calls. No cut-off for these calls is given here. Square brackets hold non-standard residues; d marks the D form. Peptide text beside a SMILES is read from it. * marks the point of attachment. Phe(4-NO2) = N[C@@H](Cc1ccc([N+](=O)[O-])cc1)C(=O)O; Phe(4-NH2) = Nc1ccc(C[C@H](N)C(=O)O)cc1; Propionyl = CCC(=O)*; Bz = O=C(c1ccccc1)*

Data set [1] concerns Hepatitis B virus. Kind of data set: Antiviral activity against HBV in human HepG2(2.2.15) cells assessed as inhibition of HBsAg production after 9 days by enzyme immunoassay. Type of data set: functional, organism-based. In a few lines:
(§1)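 2.2.15 cells seeded at 1.0 × 10⁵ cells/mL in MEM with 10% FBS for 24 h. After attachment, exposed to 50, 25 or 12.25 µg/mL in fresh DMEM, 4 wells per concentration, for 9 d, with medium changed every 3 d. Supernatant HBsAg and HBeAg measured by semiquantitative EIA kits on days 6 and 9. Untreated cells as control. Run twice.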

Data set [2] can be described thus: Cytotoxicity against human HepG2(2.2.15) cells treated for 9 days measured after 24 hrs of last treatment by neutral red uptake assay. To be noted: read-out: TC50. Format: cell-based. In outline: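 Confluent 2.2.15 cells treated as for the antiviral assay, 0.2 mL medium per well, with untreated control wells on each plate. Neutral red dye uptake read as absorbance at 510 nm relative to untreated cells, 24 h after day 9 of treatment.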

The test system of data set [3] is Hepatitis B virus. Kind of data set: Antiviral activity against HBV in human HepG2(2.2.15) cells assessed as inhibition of HBeAg production after 9 days by enzyme immunoassay. Type of data set: functional, organism-based. In outline: as §1
A short description of data set [4]: Selectivity index, ratio of TC50 for human HepG2(2.2.15) cells to IC50 for HBV.
Data set [5] has as its system Hepatitis B virus. Briefly: Antiviral activity against HBV in human HepG2(2.2.15) cells assessed as inhibition of viral genome replication after 9 days by Southern blot hybridization. Type of data set: functional, organism-based. To be noted: HepG2 2.2.15, 216 h. In outline: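 Confluent 2.2.15 cultures in RPMI 1640 with 2% FBS received daily doses, with medium and drug renewed each day. Intracellular HBV DNA quantified by Southern blot hybridization. IC50 calculated by […].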

As for `O=C(N[C@@H](Cc1ccccc1)C(=O)N[C@H](CO)Cc1ccccc1)c1ccccc1`, the outcome in data set [1] and in data set [3] was inactive. Further, in data set [2], the CC50 at 216 h worked out at 574 µM.
For the compound `CCC(=O)Nc1ccc(C[C@H](NC(=O)[C@H](Cc2ccccc2)NC(=O)c2ccccc2)C(=O)O)cc1` (Bz-Phe-[Phe(4-NH2)](Propionyl)-OH), the outcome in data set [1] and in data set [3] was inactive. Besides, the CC50 at 216 h in data set [2] came to 1150 µM.
Consider `CC(=O)Nc1ccc(C[C@@H](CO)NC(=O)[C@H](Cc2ccccc2)NC(=O)c2ccccc2)cc1`, for which the result in data set [1] and in data set [3] was inactive. The CC50 at 216 h in data set [2] was 164 µM.
For `CC(=O)Nc1ccc(C[C@H](NC(=O)[C@H](Cc2ccccc2)NC(=O)c2ccccc2)C(=O)O)cc1` (Bz-Phe-[Phe(4-NH2)](Ac)-OH), the result in data set [1] and in data set [3] was inactive.
In the case of `O=C(N[C@@H](Cc1ccccc1)C(=O)N[C@H](CO)Cc1ccc([N+](=O)[O-])cc1)c1ccccc1`, the outcome in data set [1] and in data set [3] was inactive. Moreover, the CC50 at 216 h in data set [2] came to 117 µM.
Usually IC50 stands for the point on the concentration scale where inhibition reaches its midpoint. Turning to `Nc1ccn([C@@H]2CS[C@H](CO)O2)c(=O)n1` [LAMIVUDINE], in data set [4], the “Selectivity Index” value turned out to be 41.59. Besides, in data set [2], the CC50 at 216 h stood at 3430 µM. The IC50 in data set [5] was determined as 82.4 µM.
With `O=C(N[C@@H](Cc1ccc([N+](=O)[O-])cc1)C(=O)N[C@@H](Cc1ccccc1)C(=O)O)c1ccccc1` (Bz-[Phe(4-NO2)]-Phe-OH), the outcome in data set [1] and in data set [3] was inactive. For the same compound, the “Selectivity Index” value in data set [4] turned out to be 15.52. In data set [2], the CC50 at 216 h is 841 µM. In addition, the IC50 in data set [5] is 54.2 µM.
Turning to `O=C(N[C@@H](Cc1ccc([N+](=O)[O-])cc1)C(=O)N[C@H](CO)Cc1ccccc1)c1ccccc1`, the outcome in data set [1] and in data set [3] was inactive. The CC50 at 216 h in data set [2] came to 119 µM.
Regarding `O=C(N[C@@H](Cc1ccccc1)C(=O)N[C@@H](Cc1ccc(O)cc1)C(=O)O)c1ccccc1` (Bz-Phe-Tyr-OH), the outcome in data set [1] and in data set [3] was inactive.
As to `Cc1ccc(C(=O)N[C@@H](Cc2ccccc2)C(=O)N[C@H](CO)Cc2ccccc2)cc1`, the result in data set [1] and in data set [3] was inactive. Further, the CC50 at 216 h in data set [2] was 1860 µM.
With `CC(=O)Nc1ccc(C[C@H](NC(=O)c2ccccc2)C(=O)N[C@H](CO)Cc2ccccc2)cc1`, the outcome in data set [1] and in data set [3] was inactive. The “Selectivity Index” value in data set [4] is on record as 23.82. Moreover, in data set [2], the CC50 at 216 h came out at 93.8 µM. The IC50 in data set [5] stood at 3.94 µM.
Turning to `Cc1cccc(C(=O)N[C@@H](Cc2ccccc2)C(=O)N[C@H](CO)Cc2ccccc2)c1`, the outcome in data set [1] and in data set [3] was inactive. In addition, the “Selectivity Index” value in data set [4] was 3.06. The CC50 at 216 h in data set [2] turned out to be 185 µM. In addition, the IC50 in data set [5] was determined as 60.5 µM.
As to `O=C(N[C@@H](Cc1ccccc1)C(=O)N[C@H](CO)Cc1ccccc1)c1ccccc1Cl`, the outcome in data set [1] and in data set [3] was inactive. For the same compound, in data set [2], the CC50 at 216 h came out at 382 µM.
For the compound `O=C(N[C@@H](Cc1ccccc1)C(=O)N[C@@H](Cc1ccccc1)C(=O)O)c1ccccc1` (Bz-Phe-Phe-OH), the outcome in data set [1] and in data set [3] was inactive. Further, in data set [4], the “Selectivity Index” value is on record as 12.36. In data set [2], the CC50 at 216 h came out at 313 µM. For the same compound, the IC50 in data set [5] was 25.4 µM.
Consider `O=C(N[C@@H](Cc1ccccc1)C(=O)N[C@H](CO)Cc1ccccc1)c1ccc(Cl)cc1`, for which the outcome in data set [1] and in data set [3] was inactive. The “Selectivity Index” value in data set [4] was found to be 28.29. Further, the CC50 at 216 h in data set [2] stood at 65.8 µM. Besides, in data set [5], the IC50 turned out to be 2.33 µM.
